The values below come from ChEMBL document CHEMBL2429740, “The synthesis and SAR study of phenylalanine-derived (Z)-5-arylmethylidene rhodanines as anti-methicillin-resistant Staphylococcus aureus (MRSA) compounds” (2013).

Converted amounts (≈) assume the structure as drawn.

Common to all, as to format: functional
In assay [1] the test system is Staphylococcus aureus. The assay can be described thus: Ratio of MIC for methicillin-resistant Staphylococcus aureus CA ATCC BAA-1680 in absence of 10% FBS to MIC for methicillin-resistant Staphylococcus aureus CA ATCC BAA-1680 in presence of 10% FBS. Summed up: (§1)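 MIC determined by the same turbidity-based microdilution method, once in standard medium and once in medium with 10% fetal serum added, to probe serum protein binding. The ratio is the MIC without serum over the MIC with serum, for each strain.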

Assay [2] has as its system Staphylococcus aureus. Nature of the assay: Ratio of MIC for methicillin-resistant Staphylococcus aureus ATCC 700787 in absence of 10% FBS to MIC for methicillin-resistant Staphylococcus aureus ATCC 700787 in presence of 10% FBS. The gist of the method: as §1
The subject of assay [3] is Staphylococcus aureus. The assay can be described thus: Antibacterial activity against methicillin-resistant Staphylococcus aureus ATCC BAA-39 by microdilution technique. On the technique in general: In broth dilution the organism is exposed to a series of concentrations in liquid medium.
The test system of assay [4] is Staphylococcus aureus. The assay can be described thus: Ratio of MIC for methicillin-resistant Staphylococcus aureus ATCC 700698 in absence of 10% FBS to MIC for methicillin-resistant Staphylococcus aureus ATCC 700698 in presence of 10% FBS. Summed up: as §1
Assay [5] relates to Staphylococcus aureus. Nature of the assay: Ratio of MIC for methicillin-resistant Staphylococcus aureus ATCC BAA-39 in absence of 10% FBS to MIC for methicillin-resistant Staphylococcus aureus ATCC BAA-39 in presence of 10% FBS. The gist of the method: as §1
Assay [6] relates to Staphylococcus aureus. Nature of the assay: Antibacterial activity against methicillin-resistant Staphylococcus aureus CA ATCC BAA-1680 by microdilution technique.
Assay [7] relates to Staphylococcus aureus. The assay can be described thus: Antibacterial activity against methicillin-resistant Staphylococcus aureus ATCC 34404 by microdilution technique.
Assay [8] concerns Staphylococcus aureus. Nature of the assay: Ratio of MIC for methicillin-resistant Staphylococcus aureus ATCC 34404 in absence of 10% FBS to MIC for methicillin-resistant Staphylococcus aureus ATCC 34404 in presence of 10% FBS. The gist of the method: as §1
Assay [9] concerns Staphylococcus aureus. Nature of the assay: Antibacterial activity against methicillin-resistant Staphylococcus aureus ATCC 700698 by microdilution technique.
Assay [10] has as its system Staphylococcus aureus. The assay can be described thus: Ratio of MIC for methicillin-resistant Staphylococcus aureus ST239 HS770 in absence of 10% FBS to MIC for methicillin-resistant Staphylococcus aureus ST239 HS770 in presence of 10% FBS. The gist of the method:
as §1

Assay [11] relates to Staphylococcus aureus. The assay can be described thus: Antibacterial activity against methicillin-resistant Staphylococcus aureus ATCC 700787 by microdilution technique.
Assay [12] deals with Staphylococcus aureus. Nature of the assay: Antibacterial activity against methicillin-resistant Staphylococcus aureus ST239 HS770 by microdilution technique.

By MIC is commonly meant the lowest concentration found to suppress growth. High values mean a need for much substance, low ones inhibition by little substance.

As for `O=C(O)[C@H](Cc1ccccc1)N1C(=O)/C(=C/c2cccc(Oc3ccc(Cl)c(Cl)c3)c2)SC1=S`, the Ratio in the assay on Staphylococcus aureus [1], with Staphylococcus aureus [2], with Staphylococcus aureus [4], in the assay on Staphylococcus aureus [5], with Staphylococcus aureus [8] and in the assay with Staphylococcus aureus [10] was 2 throughout. Besides, the MIC in the assay with Staphylococcus aureus [3] was determined as 1.95 mg/L (≈ 3.68 µM); against Staphylococcus aureus [6] it was 1.95 mg/L (≈ 3.68 µM); against Staphylococcus aureus [7], 0.98 mg/L (≈ 1.85 µM); with Staphylococcus aureus [9] it was 1.95 mg/L (≈ 3.68 µM); against Staphylococcus aureus [11], 3.9 mg/L (≈ 7.35 µM).
Consider `O=C(O)[C@@H](Cc1ccccc1)N1C(=O)/C(=C/c2cccc(Oc3cccc(Cl)c3)c2)SC1=S`, for which the Ratio with Staphylococcus aureus [1], with Staphylococcus aureus [2], in the assay on Staphylococcus aureus [4], with Staphylococcus aureus [5], with Staphylococcus aureus [8] and with Staphylococcus aureus [10] was 2 each time. Also, the MIC against Staphylococcus aureus [3] was 1.95 mg/L (≈ 3.93 µM); in the assay on Staphylococcus aureus [12], 1.95 mg/L (≈ 3.93 µM); against Staphylococcus aureus [6] it was 1.95 mg/L (≈ 3.93 µM); against Staphylococcus aureus [7], 0.98 mg/L (≈ 1.98 µM); in the assay with Staphylococcus aureus [9], 3.9 mg/L (≈ 7.86 µM); in the assay on Staphylococcus aureus [11], 3.9 mg/L (≈ 7.86 µM).
For the compound `O=C(O)[C@H](Cc1ccccc1)N1C(=O)/C(=C/c2cccc(-c3ccccc3)c2)SC1=S`, the Ratio with Staphylococcus aureus [1], with Staphylococcus aureus [2], in the assay on Staphylococcus aureus [4], in the assay on Staphylococcus aureus [5], in the assay on Staphylococcus aureus [8] and in the assay with Staphylococcus aureus [10] was 2 in each case. In addition, the MIC against Staphylococcus aureus [3] was found to be 0.98 mg/L (≈ 2.2 µM); against Staphylococcus aureus [12], 1.95 mg/L (≈ 4.38 µM); against Staphylococcus aureus [6], 1.95 mg/L (≈ 4.38 µM); in the assay on Staphylococcus aureus [7] it was 0.98 mg/L (≈ 2.2 µM); against Staphylococcus aureus [9], 1.95 mg/L (≈ 4.38 µM); in the assay on Staphylococcus aureus [11], 1.95 mg/L (≈ 4.38 µM).
